Bioassay records deposited in PubChem BioAssay by several laboratories.
This is a sample that favours compounds with a hit; in the whole collection about 3.9% have one here.
ANO1 block: inhibitors of mouse TMEM16A calcium-activated chloride channel. Q8BHY3. HEK293 TMEM16A/YFP iodide influx fluorescence, ionomycin. normalized B-score (activity score, 25-100; higher = stronger inhibition) at 10 µM. hit rate 1.2% among 310,000;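 active = ratio plate-corrected score three or more library SD toward inhibition, starting fluorescence score within five deviations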;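 also: score derived from kinetic fluorescence span divided by baseline fluorescence per well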
TAAR1 ag: human TAAR1 agonism; Q96RJ0; CHO RD-HGA16 TAAR1, Fluo-8 calcium fluorescence; vehicle wells 0%, saturating PEA agonist 100%; activation, % at 3 µM; hit rate 0.99% among 360,000; AID 624467;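 active = activation above the mean activation of all test compounds in the run plus 3 SD, cut at about 38% in these data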
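Test system: RD-HGA16 (CHO) cells co-expressing Gα16 and hTAAR1 | Doses: Single dose, 3 µM | Schedule: 17-24 h seeding, 75 min 37 °C dye, 30 min RT | Evaluation: % activation from peak over basal fluorescence ratio, DMSO-to-PEA scaled | Technique: Kinetic Fluo-8 calcium fluorescence | Benchmarks: Low control DMSO, high control PEA (EC100)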
CRFBP-R2 block: blocks CRF-induced signaling of the CRF-BP/CRF-R2 complex; inhibition, % at 11.8 µM; HEK293 CRF-R2/CRF-BP, CRF-induced calcium fluorescence; hit rate 0.59% among 350,000;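 active = inhibition of the ligand-induced calcium signal above about 50% at the single tested concentration, limit read from the data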
TMEM16A act: activates or potentiates the mouse TMEM16A chloride channel. AID 623877. Q8BHY3. B-score at 10 µM. HEK293 TMEM16A/YFP-H148Q/I152L, iodide quench fluorescence; hits give low values. hit rate 0.3% among 340,000;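 active = fluorescence-ratio B-score plate-corrected deviation score at least 3 library SD below zero, with starting fluorescence score within 5 deviations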;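 also: channel opened by trigger with iodide after compound preincubation; score built on the fluorescence ratio of max minus min over baseline; more negative score means more quench and so TMEM16A activation or potentiation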
CRFR2-BP ag: CRF-BP/CRF-R2 complex agonism; HEK293 CRF-R2/CRF-BP, calcium dye fluorescence (FLIPR); percent of saturating CRF peptide response; activation, % at 13.2 µM; hit rate 0.46% among 350,000;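 active = activation of at least 50%, plus an integration ratio under a set limit after plate pattern correction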;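 also: plate controls were neutral control wells without compound for no effect and CRF at EC100 for full effect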
TAAR1 antagonist: antagonists of human TAAR1; Q96RJ0; CHO RD-HGA16 TAAR1, Fluo-8 calcium fluorescence, antagonist; inhibition, % at 3 µM; hit rate 1.5% among 360,000; AID 624466;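 active = inhibition above a per-plate cutoff, the mean inhibition of test compounds on that plate plus 3 SD, cut at about 49% in these data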;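 also: 0% = DMSO plus EC80 beta-PEA response and 100% = DMSO alone without agonist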
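Test system – hTAAR1-expressing CHO RD-HGA16 cells, Gα16-coupled · Reagent – β-PEA at EC80 concentration, post-compound challenge · Compound dosing – 3 µM, single point · Timing – 140 s kinetic read after compound, 140 s after agonist · Detection – Fluo-8 intracellular calcium dye fluorescence, real-time kinetic reads · Control set – DMSO and EC80 PEA controls · Repeats – n of 1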
TMEM16A reconf: TMEM16A (mouse) chloride channel inhibition, re-confirmation; AID 652189; HEK293 TMEM16A/YFP-H148Q, iodide quench fluorescence; ionomycin added to raise cell calcium; hit rate 39% among 2,300; inhibition, % at 10 µM; shares compounds with ANO1 block;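 active = mean duplicate percent inhibition, scaled so buffer wells are 0 and the reference blocker 100, over three buffer SD above buffer mean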
HEK293 Ca mobil: calcium mobilization counter-screen hit for TMEM16A inhibitor series; shares compounds with ANO1 block; TMEM16A/YFP HEK293, Fluo4 calcium mobilization; calcium response (% of ionomycin), % at 10 µM; hit rate 2% among 2,300; AID 652231;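 active = duplicate-averaged calcium signal over 20% of the ionomycin maximum, relative to buffer baseline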;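 also: each well's signal is peak minus trough fluorescence divided by its pre-addition baseline; 0% = buffer wells and 100% = ionomycin wells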
YFP-HEK293 quench: acts in parental YFP-HEK293 cells lacking TMEM16A, counter-screen | shares compounds with ANO1 block | 2,300 tested, under 10 active | YFP ratio F(max-min)/F0 at 10 µM | iodide YFP quench, ionomycin;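 active = yellow fluorescent protein signal ratio exceeding the buffer control mean by over 5 SD of those controls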;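 also: ratio is mean of duplicate wells from kinetic YFP trace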
ClC-1 rat inh: blocks the rat ClC-1 voltage-dependent chloride channel; shares compounds with ANO1 block; CHO ClC-1-YFP, iodide influx fluorescence quench; iodide control reads 0, buffer control 100; ratio percent, % at 10 µM; 2,300 tested, under 10 active;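 active = duplicate-mean ratio percent above the mean of iodide-only control wells, which defines zero, plus 5 of their SD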;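 also: higher percent means stronger block of ClC-1 iodide influx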
Target sequence (P35524 whole entry, looked up): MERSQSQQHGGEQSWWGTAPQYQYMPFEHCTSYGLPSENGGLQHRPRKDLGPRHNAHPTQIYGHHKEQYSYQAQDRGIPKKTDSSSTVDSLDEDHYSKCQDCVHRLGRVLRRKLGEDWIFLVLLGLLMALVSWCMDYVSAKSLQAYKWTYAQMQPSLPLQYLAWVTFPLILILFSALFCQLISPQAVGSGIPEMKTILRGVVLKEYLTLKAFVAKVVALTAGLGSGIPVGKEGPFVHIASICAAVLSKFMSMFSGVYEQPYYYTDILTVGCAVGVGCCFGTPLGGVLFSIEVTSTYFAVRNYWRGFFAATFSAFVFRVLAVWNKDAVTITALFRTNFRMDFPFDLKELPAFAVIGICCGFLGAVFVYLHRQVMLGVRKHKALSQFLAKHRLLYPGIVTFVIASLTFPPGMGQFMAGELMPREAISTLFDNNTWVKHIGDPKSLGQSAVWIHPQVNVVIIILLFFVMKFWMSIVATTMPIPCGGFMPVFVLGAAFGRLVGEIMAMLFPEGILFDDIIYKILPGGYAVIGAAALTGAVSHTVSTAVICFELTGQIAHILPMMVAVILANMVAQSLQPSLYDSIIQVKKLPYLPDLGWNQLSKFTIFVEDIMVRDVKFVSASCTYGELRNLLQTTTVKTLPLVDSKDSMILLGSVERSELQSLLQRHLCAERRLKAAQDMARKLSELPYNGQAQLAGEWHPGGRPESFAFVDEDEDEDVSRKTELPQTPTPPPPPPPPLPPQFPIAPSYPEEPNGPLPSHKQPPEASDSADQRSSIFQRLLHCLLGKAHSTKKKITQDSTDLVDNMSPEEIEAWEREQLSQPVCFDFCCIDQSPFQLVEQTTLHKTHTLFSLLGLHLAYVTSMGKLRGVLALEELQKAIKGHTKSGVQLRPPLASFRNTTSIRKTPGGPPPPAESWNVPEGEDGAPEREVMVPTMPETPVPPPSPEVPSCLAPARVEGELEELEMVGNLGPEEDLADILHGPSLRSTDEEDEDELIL
nonsel antag count: counter-screen for TAAR1 antagonists: nonselective antagonists; hit rate 77% among 2,400; counterscreen cell line, calcium fluorescence, antagonist mode; AID 651780; shares compounds with TAAR1 antagonist; inhibition, % at 3 µM; in the data active = inhibition above about 22%;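 also: CHO-Ga16 host cells stimulated with ATP at an EC80 level; 0% = agonist EC80 plus vehicle and 100% = vehicle without agonist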
TAAR1 antag conf: confirmation of human TAAR1 antagonists | TAAR1-expressing cells, fluorescence antagonist read-out | hit rate 40% among 2,400 | shares compounds with TAAR1 antagonist | inhibition, % at 3 µM; in the data active = inhibition above about 49%;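 also: CHO-Ga16 host cells challenged with agonist PEA near its EC80; 0% = agonist at EC80 plus vehicle and 100% = vehicle with no agonist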
Ga16 ag counter-1: nonselective Ga16 agonist in TAAR1 antagonist counter-screen. Ga16-expressing cells, calcium fluorescence, agonist counterscreen. AID 651953. shares compounds with TAAR1 antagonist. activation, % at 3 µM. hit rate 18% among 2,400; in the data active = activation above about 12%;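 also: 0% = vehicle wells and 100% = saturating stimulus response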
TAAR1 ag count: counter-screen for human TAAR1 antagonists: TAAR1 agonists. shares compounds with TAAR1 antagonist. hit rate 2% among 2,400. hTAAR1 cell line, fluorescence activation, agonist mode. activation, % at 3 µM; in the data active = activation above about 37%;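 also: CHO cells stably expressing TAAR1 with calcium dye readout; 0% = DMSO vehicle and 100% = full agonist response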
TAAR1 ag conf: confirmation of human TAAR1 agonists | shares compounds with TAAR1 ag | CHO RD-HGA16 TAAR1, Fluo-8 calcium fluorescence; scaled: DMSO 0%, maximal phenethylamine 100% | activation, % at 3 µM | hit rate 82% among 2,400 | AID 651783;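 active = activation above a cutoff set at the run's mean compound activation plus 3 SD, cut at about 39% in these data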
Ga16 ag counter-2: nonselective agonism, TAAR1 counter-screen | CHO-Ga16 parental, Fluo-8 calcium fluorescence; normalized to maximal ATP response, DMSO zero | shares compounds with TAAR1 ag | hit rate 50% among 2,400 | activation, % at 3 µM;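 active = activation above the run cutoff, the mean activation over all tested wells plus 3 SD, cut at about 12% in these data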;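 also: 0% = DMSO wells and 100% = maximal ATP response on the peak over basal ratio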
TAAR1 desens: counter-screen for human TAAR1 agonists: agonists that desensitize TAAR1; shares compounds with TAAR1 ag; CHO RD-HGA16 hTAAR1, Fluo-8 calcium, beta-PEA response inhibition; inhibition, % at 3 µM; hit rate 46% among 2,400; AID 651951;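 active = inhibition above the run cutoff, the mean inhibition of all test compounds plus 3 SD, cut at about 49% in these data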;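 also: beta-PEA stimulus applied at its EC80; loss of beta-PEA calcium signal after compound pretreatment read as receptor desensitization; 0% = DMSO with beta-PEA at EC80 and 100% = DMSO alone without agonist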
Ga16 antag count: counter-screen for TAAR1 agonists: nonselective Ga16 antagonists; shares compounds with TAAR1 ag; CHO-Ga16 ATP-induced calcium, Fluo-8 fluorescence; inhibition, % at 3 µM; hit rate 39% among 2,400; AID 651952;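 active = inhibition above the plate's mean compound inhibition plus 3 SD, computed per plate, cut at about 22% in these data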;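 also: 0% = EC80 ATP with DMSO and 100% = DMSO wells without ATP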
Active calls of the source: *; i = inactive; . = not tested or not shown.

SMILES	ANO1 block	TAAR1 ag	CRFBP-R2 block	TMEM16A act	CRFR2-BP ag	TAAR1 antagonist	TMEM16A reconf	HEK293 Ca mobil	YFP-HEK293 quench	ClC-1 rat inh	others
O=[N+]([O-])c1ccc(N2CCCCC2)c2ncccc12	i	-0.2	-4.6	i	-1.7	3.4	.	.	.	.
O=c1[nH]c2ccccc2n1C1CCN(Cc2ccc(-c3[nH]c4cc5ncnc5cc4nc3-c3ccccc3)cc2)CC1	.	4.7	.	.	.	66.8*	.	.	.	.	nonsel antag count=21.0;TAAR1 antag conf=40.5;Ga16 ag counter-1=5.7;TAAR1 ag count=12.1
CC(C)CC12CN3CCN(CC(C3)/C1=N/O)C2	i	3.5	1.7	i	0.3	-4.5	.	.	.	.
COc1ccc(CNCCc2ccc(Cl)cc2Cl)cc1	i	5.2	1.1	i	0.0	-1.8	.	.	.	.
Clc1ccc(CCNCc2ccncc2)c(Cl)c1	25*	74.5*	8.9	i	0.8	51.6*	i	i	-1.18	-5.5	TAAR1 ag conf=89.3*;Ga16 ag counter-2=5.4;TAAR1 desens=71.5*;Ga16 antag count=0.8
Cn1cccc1C1CCCN1CC(=O)Nc1ccc(C#N)c(Cl)c1 (stereo not given)	.	3.2	-14.8	i	8.9	-10.9	.	.	.	.
CCC(=NCCc1ccccc1)c1c(O)n(C)c(=O)n(C)c1=O	25*	62.4*	-3.3	i	-4.7	-3.2	i	i	-1.12	-6.0	TAAR1 ag conf=60.6*;Ga16 ag counter-2=10.2;TAAR1 desens=40.0;Ga16 antag count=32.2*
CCCC[n+]1cc(=N)o[n-]1	i	20.7	0.6	i	0.2	-18.8	.	.	.	.
CCOC(=O)C1SC2(C(F)(F)F)CC1(O)c1c(C)cc(C)nc1O2 (stereo not given)	25*	13.2	-4.3	i	-0.1	-26.3	i	i	-0.947	-2.5
O=P(Oc1ccccc1)(Oc1ccccc1)C(O)c1ccccc1 (stereo not given)	i	11.0	-1.5	i	-0.1	-0.4	.	.	.	.
CCOP(=O)(OCC)/C(C#N)=C/c1ccc(Br)cc1	i	4.7	-8.5	i	0.3	-30.4	.	.	.	.
C[C@]12CCC3C(CC[C@H]4C[C@@H](O)CC[C@]34C)C1C/C(=N/O)[C@@H]2O (stereo not given in full)	.	7.5	-26.6	i	0.4	0.9	.	.	.	.
CCOC(=O)CC(SP1(=S)OCC2(CC=CCC2)CO1)C(=O)OCC (stereo not given)	.	7.7	21.4	i	0.8	69.7*	.	.	.	.	nonsel antag count=39.4*;TAAR1 antag conf=61.0*;Ga16 ag counter-1=9.0;TAAR1 ag count=7.0
O=[N+]([O-])c1ccc(N2CCCC(C(F)(F)F)C2)c2ccncc12 (stereo not given)	100*	-0.4	-12.3	i	-2.7	11.9	19.5%*	i	-0.876	-24.0
CC(C)C12CN3CCN(CC(C3)/C1=N\O)C2	i	-3.0	7.7	i	-0.6	107.7*	.	.	.	.	nonsel antag count=4.8;TAAR1 antag conf=9.7;Ga16 ag counter-1=-0.5;TAAR1 ag count=0.4
COc1ccc(/C=C/C(=O)NC(=S)N2C[C@H]3C[C@H](C2)c2cccc(=O)n2C3)cc1OC	i	0.2	6.4	i	-1.7	-8.1	.	.	.	.
CCN(CC)c1ccc(N=Cc2c(O)n(-c3ccc(Cl)cc3)c(=O)[nH]c2=O)cc1	i	9.3	-10.5	i	2.1	-23.6	i	i	-0.846	9.5
c1ccc(CCN2CCC(N3CCN(c4ccccc4)CC3)CC2)cc1	25*	5.3	-1.0	i	10.3	4.6	i	i	-1.41	2.5
Cc1nc2cc(-c3ccc(Cl)cc3)nn2c(C)c1CCC(=O)N1CCC2(CC1)OCCO2	.	0.6	5.1	i	-0.2	-7.2	.	.	.	.
Cn1c2ccccc2c2c(C(=O)N3CCC4(CC3)OCCO4)cn(C3CCCC3)c(=O)c21	i	19.6	-12.7	i	1.5	55.7*	.	.	.	.	nonsel antag count=22.8*;TAAR1 antag conf=42.4;Ga16 ag counter-1=9.7;TAAR1 ag count=9.4
CCN(CC)c1ccc(N=Cc2c(O)n(-c3ccc(OC)cc3)c(=O)[nH]c2=O)cc1	i	5.1	-43.4	i	44.5	-11.6	.	.	.	.
C=CCN1CC[C@]23c4c5ccc(O)c4OC2C(=O)CC[C@@]3(O)[C@H]1C5 (stereo not given in full)	.	0.6	.	.	.	-8.4	.	.	.	.
O=P(Oc1ccccc1)(Oc1ccccc1)C(Nc1ccccc1)c1ccccc1 (stereo not given)	i	1.2	-0.9	i	2.2	87.8*	.	.	.	.	nonsel antag count=24.6*;TAAR1 antag conf=56.7*;Ga16 ag counter-1=2.8;TAAR1 ag count=3.8
Cc1cc(Cl)ccc1C(=O)C1CCCN(C2CCSCC2)C1 (stereo not given)	i	2.6	-2.2	i	0.9	-0.3	.	.	.	.
